One data set relates to PLC-β2. The conditions noted are these: purified PLC ref 7; cited from earlier work.
The next data set concerns PLC-γ1. Conditions: purified PLC ref 7; cited from earlier work.
Another data set deals with PLC-δ1. The conditions noted are these: purified PLC ref 7; cited from earlier work.
Data set [1] addresses T1, PLC-γ1 (D1165H) (Rattus norvegicus, UniProt P10686, D1165H).
T1 sequence (P10686 1-1290 D1165H): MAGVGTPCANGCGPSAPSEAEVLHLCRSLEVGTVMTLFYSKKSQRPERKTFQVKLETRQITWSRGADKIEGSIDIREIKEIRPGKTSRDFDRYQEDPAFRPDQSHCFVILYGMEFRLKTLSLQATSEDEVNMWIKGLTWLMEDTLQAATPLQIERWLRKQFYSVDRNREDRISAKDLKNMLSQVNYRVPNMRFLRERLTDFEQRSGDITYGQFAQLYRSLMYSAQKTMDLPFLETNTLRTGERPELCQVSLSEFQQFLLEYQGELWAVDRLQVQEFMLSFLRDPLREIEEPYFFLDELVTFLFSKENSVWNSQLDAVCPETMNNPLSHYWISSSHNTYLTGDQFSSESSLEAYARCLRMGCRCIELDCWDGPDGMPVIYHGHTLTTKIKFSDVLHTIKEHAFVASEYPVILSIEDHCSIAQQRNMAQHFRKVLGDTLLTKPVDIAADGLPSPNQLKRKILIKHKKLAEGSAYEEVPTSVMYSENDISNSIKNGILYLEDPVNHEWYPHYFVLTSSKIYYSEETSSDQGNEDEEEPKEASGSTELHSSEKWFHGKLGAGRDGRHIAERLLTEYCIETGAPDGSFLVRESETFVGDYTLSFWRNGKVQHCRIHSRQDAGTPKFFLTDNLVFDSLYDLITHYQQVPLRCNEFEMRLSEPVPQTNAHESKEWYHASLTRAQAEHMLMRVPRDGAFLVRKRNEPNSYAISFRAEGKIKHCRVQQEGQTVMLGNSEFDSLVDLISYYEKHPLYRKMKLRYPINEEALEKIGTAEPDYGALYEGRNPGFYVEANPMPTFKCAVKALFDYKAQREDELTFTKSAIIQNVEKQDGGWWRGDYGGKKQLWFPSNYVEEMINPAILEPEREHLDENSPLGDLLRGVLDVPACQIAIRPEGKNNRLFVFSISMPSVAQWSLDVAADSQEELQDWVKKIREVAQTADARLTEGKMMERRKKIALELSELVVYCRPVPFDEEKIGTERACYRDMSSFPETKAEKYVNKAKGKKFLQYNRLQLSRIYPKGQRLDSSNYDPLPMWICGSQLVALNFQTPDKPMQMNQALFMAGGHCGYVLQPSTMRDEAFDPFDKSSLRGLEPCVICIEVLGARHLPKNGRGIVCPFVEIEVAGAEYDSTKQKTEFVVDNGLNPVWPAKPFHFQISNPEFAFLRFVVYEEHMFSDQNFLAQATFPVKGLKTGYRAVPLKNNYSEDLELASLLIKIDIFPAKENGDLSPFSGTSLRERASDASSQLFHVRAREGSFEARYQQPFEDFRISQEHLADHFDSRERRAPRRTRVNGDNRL
Kind of data set: Pilot high-throughput screen of LOPAC1280 with XY-69 in liposomes. Format: biochemical. In short, it runs like this:
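Screening was run in duplicate in 384-well format with test compounds at 10 μM. Purified PLC-γ1 (D1165H), 1 nM final, was preincubated 15 min at room temperature, then liposomes were added (final PE 220 μM, PIP₂ 20 μM, XY-69 0.5 μM). After 1 h the reaction was quenched with EGTA, pH 10.3, and read 30 min later (ex 485/em 520 nm). Full-inhibition controls were EGTA 10 mM and aurintricarboxylic acid 50 μM.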

For data set [2], the target named is T1, PLC-γ1 (D1165H). Kind of data set: IC50 measurement with XY-69 in liposomes. The data set is classed as biochemical. Conditions: for inhibition of PLC-γ1: statement in conclusions, relative to ATP.
The test system of a further data set is PLCs. The conditions noted are these: purified enzymes and intact cells; pan-inhibitors ref 24; cited from earlier work.
For data set [3] the following is noted: stated without experiment or reference; cited from earlier work.
Another data set in a line: Solubility. The data set is classed as physicochemical.
Data set [4] addresses T2, wild-type PLC-γ1 (Rattus norvegicus, UniProt P10686).
T2 sequence (P10686 2-1290): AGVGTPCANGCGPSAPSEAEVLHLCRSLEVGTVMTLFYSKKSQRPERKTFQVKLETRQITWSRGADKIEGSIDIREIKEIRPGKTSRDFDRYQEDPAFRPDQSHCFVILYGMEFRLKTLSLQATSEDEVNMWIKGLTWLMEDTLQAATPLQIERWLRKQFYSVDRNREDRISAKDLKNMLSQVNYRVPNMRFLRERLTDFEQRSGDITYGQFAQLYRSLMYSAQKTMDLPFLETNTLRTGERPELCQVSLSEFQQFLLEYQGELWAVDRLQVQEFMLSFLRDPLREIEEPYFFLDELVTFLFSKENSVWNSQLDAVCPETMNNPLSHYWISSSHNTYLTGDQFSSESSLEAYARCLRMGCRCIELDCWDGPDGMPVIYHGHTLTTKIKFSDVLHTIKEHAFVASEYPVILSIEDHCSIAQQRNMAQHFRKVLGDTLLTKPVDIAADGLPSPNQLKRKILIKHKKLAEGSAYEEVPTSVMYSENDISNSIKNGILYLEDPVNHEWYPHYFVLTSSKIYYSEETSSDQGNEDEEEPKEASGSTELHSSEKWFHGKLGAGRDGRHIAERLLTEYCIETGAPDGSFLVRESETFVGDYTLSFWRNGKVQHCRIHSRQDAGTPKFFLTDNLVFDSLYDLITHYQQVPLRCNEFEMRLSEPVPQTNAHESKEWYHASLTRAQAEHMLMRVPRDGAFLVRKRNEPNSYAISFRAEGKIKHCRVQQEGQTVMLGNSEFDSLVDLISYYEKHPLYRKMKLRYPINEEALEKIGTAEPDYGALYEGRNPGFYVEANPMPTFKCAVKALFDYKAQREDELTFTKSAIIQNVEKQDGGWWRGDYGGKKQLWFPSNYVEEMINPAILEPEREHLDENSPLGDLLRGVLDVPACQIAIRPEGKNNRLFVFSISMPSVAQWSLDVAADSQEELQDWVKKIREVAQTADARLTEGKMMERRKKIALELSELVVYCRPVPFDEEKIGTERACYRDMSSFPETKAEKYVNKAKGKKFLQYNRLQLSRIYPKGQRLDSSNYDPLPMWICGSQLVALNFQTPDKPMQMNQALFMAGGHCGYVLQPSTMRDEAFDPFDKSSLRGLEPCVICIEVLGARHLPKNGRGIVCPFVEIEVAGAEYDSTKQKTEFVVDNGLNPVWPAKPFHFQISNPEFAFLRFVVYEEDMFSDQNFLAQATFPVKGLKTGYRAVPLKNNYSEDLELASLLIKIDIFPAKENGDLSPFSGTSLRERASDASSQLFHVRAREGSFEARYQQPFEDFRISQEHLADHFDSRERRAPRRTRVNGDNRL
Kind of data set: Isothermal titration calorimetry. The conditions noted are these: ITC, 25 °C. Format: binding. On the technique in general: In ITC the heat of successive injections is recorded.

In the next data set the test system is PLC-β4. The conditions noted are these: high concentration (1 mM) ref 39; cited from earlier work.
The target in data set [5] is T3, wild-type PLC-γ1 (Rattus norvegicus, UniProt P10686).
T3 sequence (P10686 1-1290): T1 sequence (P10686 1-1290 D1165H) with H1165D

Setting [6] is: XY-69 0.5 μM, PIP2 20 μM in liposomes.

Molecules are shown by their SMILES. Numbering of substitutions follows the chain as printed. Like-named read-outs stand apart in the source and are kept apart here.

As for `COc1ccc2c(c1)CC[C@@H]1[C@@H]2CC[C@]2(C)[C@@H](NCCCCCCN3C(=O)C=CC3=O)CC[C@@H]12` [Hit U73122], the “inhibition of phospholipase activity” value with PLC-β2, in the data set with PLC-γ1 and with PLC-δ1 was “does not inhibit” each time. In addition, the “flagged as inhibitor in pilot screen” value on PLC-γ1 (D1165H) [1] (LOPAC1280 at 10 μM) is recorded as “not flagged as an inhibitor”.
The term IC50 denotes the concentration at which inhibition is half-maximal. Read a low IC50 as greater potency in that assay. On to `Nc1ncnc2c1ncn2[C@@H]1O[C@H](COP(=O)(O)OP(=O)(O)O)[C@@H](O)[C@H]1O` [ADP], for which the IC50 at PLC-γ1 (D1165H) [2] (setting [6]) turned out to be 4.3 µM. Moreover, the “inhibition of PLC-γ1” value at PLC-γ1 (D1165H) [2] is on record as “less or no inhibition”.
Take `O=C(O)C1=CC(=C(c2ccc(O)c(C(=O)O)c2)c2ccc(O)c(C(=O)O)c2)C=CC1=O` [ATA, aurintricarboxylic acid]: in the data set on PLCs, the “direct inhibition of PLCs” value is on record as “direct inhibitors”. Moreover, the cell permeability entry in data set [3] was “not cell permeable”. Also, the “inhibition by control in pilot screen” value on PLC-γ1 (D1165H) [1] (50 μM) is recorded as “Full inhibition”.
Take `Nc1ncnc2c1ncn2[C@@H]1O[C@H](COP(=O)(O)O)[C@@H](O)[C@H]1O` [AMP]: the “inhibition of PLC-γ1” value against PLC-γ1 (D1165H) [2] is listed as “less or no inhibition”.
`O=C(O)CN(CCOCCOCCN(CC(=O)O)CC(=O)O)CC(=O)O` [EGTA]: at PLC-γ1 (D1165H) [1] (10 mM, chelates Ca2+ cofactor), the “inhibition by control in pilot screen” value is listed as “Full inhibition”.
For the molecule `O=C1Nc2cc(Br)ccc2/C1=C1/Nc2ccccc2/C1=N\O` [Hit-1, 6-bromoindirubin-3′-oxime], the cell permeability result in data set [3] is “cell permeable”. Also, the “solubility in aqueous buffer” value in the data set “Solubility” is reported as “poor solubility”.
Molecule `Nc1nc2c(ncn2[C@@H]2O[C@H](COP(=O)(O)OP(=O)(O)OP(=O)(O)O)[C@@H](O)[C@H]2O)c(=O)[nH]1` [GTP] gave an IC50 against PLC-γ1 (D1165H) [2] (setting [6]) of 12.7 µM.
Broadly, the Kd is the free concentration of one partner at which half of the binding sites on the other are occupied at equilibrium, for simple one-to-one binding. A lower Kd goes with higher affinity. `Nc1ncnc2c1ncn2[C@@H]1O[C@H](COP(=O)(O)OP(=O)(O)OP(=O)(O)O)[C@@H](O)[C@H]1O` [ATP, adenosine triphosphate]: the cell permeability entry in [3] is listed as “not cell permeable”. Further, at wild-type PLC-γ1 [4], binding was put at a Kd of 2.6 µM. Besides, the inhibition entry in the data set with PLC-β4 is listed as “inhibit”. Further, at wild-type PLC-γ1 [5] (5 μM ATP present), the “reduction of Vmax” value was determined as 4.1 fold. Moreover, the “change of KM” value on wild-type PLC-γ1 [5] (1.5 and 5 μM ATP present) is “essentially unchanged”. For the same molecule, at PLC-γ1 (D1165H) [2], half-maximal inhibition (IC50) required 0.19 µM.

Source of the values: article PMC8081235 (Biochemistry, 2020).
